Screening results deposited in PubChem BioAssay by several laboratories.
NR2E3 ag-1 = inhibitors of NR2E3-RetCOR corepressor binding, primary screen, NR2E3 agonist project, biochemical, TR-FRET, GST-NR2E3, biotin-RetCOR; 1536-well; inhibition of corepressor binding, % at 4.78 µM; 0.12% of 320,000 active; AID 2300, 2010;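 active = percent inhibition above the cutoff of mean plus 3 SD of all tested compounds, set per screening campaign, cut at about 20% in these data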;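 note: 0% = DMSO wells and 100% = biotin wells as full block of FRET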
Target sequence (Q9Y5X4 whole entry, looked up): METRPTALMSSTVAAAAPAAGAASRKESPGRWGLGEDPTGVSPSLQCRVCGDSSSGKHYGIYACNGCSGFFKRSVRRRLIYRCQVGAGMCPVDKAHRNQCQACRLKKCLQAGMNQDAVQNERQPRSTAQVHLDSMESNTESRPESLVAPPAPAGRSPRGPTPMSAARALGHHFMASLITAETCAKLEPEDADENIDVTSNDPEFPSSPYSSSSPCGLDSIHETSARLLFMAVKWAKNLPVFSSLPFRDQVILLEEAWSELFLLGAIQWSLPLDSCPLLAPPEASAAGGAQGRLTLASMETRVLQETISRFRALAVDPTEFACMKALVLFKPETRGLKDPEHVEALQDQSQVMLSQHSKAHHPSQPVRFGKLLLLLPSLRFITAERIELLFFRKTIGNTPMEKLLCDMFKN
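System: GST-tagged NR2E3 plus biotinylated RetCOR corepressor; Buffer or medium: pH 7.5 Tris-based buffer; Probe or stimulus: RetCOR corepressor, biotinylated, 7 nM; Doses: compound at 4.8 µM, single dose; Schedule: 5 h incubation at 4 °C; Technique: time-resolved FRET; Evaluation: percent inhibition of TR-FRET ratio; Replication: one well per compound, singlicate testing.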
GalR3 antag = GalR3 antagonists in HEK293 cells, primary screen, cell-based, fluorescence readout; Galanin receptor type 3 (Homo sapiens), O60755; HEK293 GalR3-CNG cAMP membrane potential fluorescence; galR3 body fused to GalR1 C-terminus; inhibition, % at 3 µM; 0.44% of 360,000 active; AID 651719, 2012;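 active = inhibition above the screen-wide average plus 3 SD, cut at about 13% in these data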;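 note: forskolin and galanin both at EC90 stimulate the cells; cAMP rise reported by CNG channel membrane potential dye signal; 0% = forskolin plus galanin with DMSO and 100% = forskolin alone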
NadD inh = inhibitors of S. aureus NadD, primary screen, biochemical, colorimetric, uHTS; Nicotinate-nucleotide adenylyltransferase NadD (Staphylococcus aureus N315); purified NadD enzyme, colorimetric absorbance read-out; inhibition, % at 20 µM; 0.78% of 360,000 active; in the data active = inhibition above about 26%
MsrA act = bovine MsrA enzyme activators, primary screen, biochemical, absorbance, HTS | Methionine sulfoxide reductase A (Bos taurus) | purified bovine MsrA, absorbance read-out | activation, % at 10.6 µM | 0.3% of 360,000 active | AID 602163, 2012; in the data active = activation above about 7.5%;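 note: 0% = vehicle and 100% = reference activator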
MsrA inhibitor = bovine MsrA enzyme inhibitors, primary screen, biochemical, absorbance, HTS. Methionine sulfoxide reductase A (Bos taurus). 0.75% of 360,000 active. inhibition, % at 15.5 µM. AID 651718, 2012. purified bovine MsrA, absorbance read-out; in the data active = inhibition above about 4.5%;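 note: 0% = vehicle wells with enzyme and 100% = reference inhibitor wells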
NR2E3 ag-2 = NR2E3 agonists in two-hybrid cells, primary screen, cell-based, luminescence, CHO-S, Gal4-NCOR/VP16-NR2E3; 0.35% of 360,000 active; luciferase; Photoreceptor-specific nuclear receptor (Homo sapiens), Q9Y5X4; inhibition of corepressor binding, % at 3.98 µM;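 active = inhibition above the mean of all tested compounds plus 3 SD, cut at about 70% in these data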;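 note: 0% = DMSO with NR2E3 transfected cells and 100% = cells lacking NR2E3 construct; higher means lower luciferase signal from less NR2E3 corepressor binding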
MsrA act confirm = bovine MsrA activators, retest, confirmation, biochemical, absorbance, HTS; activation, % at 10.6 µM; 12% of 1,000 active; shares compounds with MsrA act; AID 602270, 2012; purified bovine MsrA, absorbance read-out; in the data active = activation above about 4%;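 note: enzyme coupled to thioredoxin and thioredoxin reductase with NADPH; 0% = vehicle wells and 100% = reference activator wells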
An asterisk follows results filed as active; / = no result given. Hits are enriched below; roughly 2.5% of the tested compounds scored in any of these assays.

SMILES | NR2E3 ag-1 | GalR3 antag | NadD inh | MsrA act | MsrA inhibitor | NR2E3 ag-2 | MsrA act confirm
c1ccc2c(c1)ncc1cccn12 | 0 | -4 | 7 | -4 | 1 | -1 | /
CCC(=O)c1ccccc1OCCCn1cncn1 | 1 | -6 | -1 | -7 | 1 | -8 | /
CC1=C(C(N)=O)C(c2ccc(Cl)c(Cl)c2)n2ncnc2N1 (stereo unspecified) | -2 | -7 | 1 | 7.9* | 0 | -38 | -1
OC(c1ccccc1)C1(c2ccccc2)CCN(Cc2ccccc2)CC1 (stereo unspecified) | / | -4 | / | / | 0 | / | /
Cc1ccc(-c2noc(COc3ccccc3C)n2)cc1 | 3 | -1 | -4 | 8.1* | 1 | -28 | -3
COCCn1c2nc(=O)n(-c3ccccc3)c(=O)c-2nc2ccccc21 | / | -1 | -6 | 26* | 1 | -1 | 8.7*
Cc1ccsc1/C=N\Nc1cn[nH]c(=O)c1Cl | 1 | 2 | 5 | -6 | 4 | -7 | /
COc1ccc(C2=NN(C(=O)COc3ncnc4ccccc34)C(c3ccco3)C2)cc1 (stereo unspecified) | 1 | -4 | 7 | -7 | -1 | 27 | /
O=C(c1ccccc1)N1CCN(C(=O)c2cc3ccccc3o2)CC1 | -1 | -4 | -6 | 7.7* | -1 | -8 | -1
O=C(COC(=O)c1ccc(CO)cc1)Nc1ccc2ccccc2c1 | -2 | -1 | 10 | -1 | -1 | 6 | /
O=C(Nc1nnc([C@H]2C[C@H](O)[C@@H](CO)O2)s1)Nc1ccc(F)cc1F | / | 4 | -6 | 7.8* | 0 | -28 | -2
COc1ccc([N+](=O)[O-])cc1N(CC(=O)Nc1ccccc1C(=O)N1CCCC1)S(C)(=O)=O | 4 | 0 | -4 | 3 | 0 | 7 | /
CC(C)CCN1CCC(CN2C(=O)C(=O)NC[C@@H]2CC(C)C)CC1 | / | -2 | -7 | 12* | 1 | -8 | 1
COc1cccc(CC(=O)OCC(=O)c2cc(OC)c(OC)c(OC)c2)c1 | / | -2 | -6 | 8.7* | -1 | 2 | -2
O=C(COc1ccc(/C=N/NC(=O)c2ccncc2)cc1)Nc1ccc([N+](=O)[O-])cc1 | -2 | -6 | 4 | -6 | 0 | -8 | /
Cc1no[n+]([O-])c1COc1cccc(/C=N/Nc2nncn2N)c1 | 0 | 5 | 0 | 12* | 1 | 3 | -3
Nc1c(N(CCO)C(=O)/C=C/c2ccco2)c(=O)[nH]c(=O)n1Cc1ccccc1 | -4 | -4 | 1 | -3 | 1 | -16 | /
CN1CCN(c2ccc(NC(=O)c3ccc(Cl)cc3)cn2)CC1 | 5 | -7 | -5 | -6 | 1 | -8 | /
O=C(COC(=O)c1ccc(Cl)c(S(=O)(=O)N2CCN(c3ccc(F)cc3)CC2)c1)Nc1cccc(Cl)c1 | -3 | -9 | 19 | 12* | -1 | -2 | 1
COc1c(/C=N/Nc2ccc([N+](=O)[O-])cc2[N+](=O)[O-])c(C)nn1-c1ccccc1 | 0 | -3 | 15 | -4 | 0 | -34 | /
CCN(C(=O)COC(=O)CCC(=O)c1ccc(Cl)cc1)c1c(N)n(Cc2ccccc2)c(=O)[nH]c1=O | / | -5 | 7 | 7.7* | 0 | -29 | -2
COCC(=O)Nc1cccc2ccccc12 | 0 | -4 | 2 | 11* | 2 | -23 | -1
Cc1cccc(-c2c3c(=O)n(C)c(=O)n(C)c3c3cccnn23)c1 | -2 | -4 | 5 | -1 | 1 | -32 | /
Cc1cc(C)n(C(=O)CN2C(=O)COc3ccccc32)n1 | 2 | -3 | -4 | -4 | 0 | -2 | /
